In ChEMBL document CHEMBL3046415, “Improved microwave-mediated synthesis of 3-(3-aryl-1,2,4-oxadiazol-5-yl)propionic acids and their larvicidal and fungal growth inhibitory properties” (2009):
The source made the active and inactive calls. The calls are words filed in the database; no cut-off is given here.

Experiments:
Type in all cases: functional
Fusarium lateritium = assay: Antifungal activity against Fusarium lateritium assessed as growth inhibition at 2 ug/ml after 72 hr by disk diffusion test; details: read-out: GI
Summary of the method: (§1)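 Strains from a university mycology culture collection, grown on PDA at 28 °C for 8–15 d until plates were covered. Mycelial disks ([…]) were cut from colony edges and placed on test plates. Ethylene glycol served as negative control. Plates were incubated at 28 °C for up to 72 h in triplicate. Percent inhibition was calculated from reduction in growth diameter.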

Fusarium verticillioides [1] = assay: Antifungal activity against Fusarium verticillioides assessed as growth inhibition at 2 ug/ml after 72 hr by disk diffusion test; summary of the method: as §1
Fusarium verticillioides [2] = assay: Antifungal activity against Fusarium verticillioides assessed as growth inhibition at 2 ug/ml after 48 hr by disk diffusion test; summary of the method: as §1
Fusarium decemcellulare = assay: Antifungal activity against Fusarium decemcellulare assessed as growth inhibition at 2 ug/ml after 72 hr by disk diffusion test; details: read-out: GI; summary of the method: as §1
Fusarium solani = assay: Antifungal activity against Fusarium solani assessed as growth inhibition at 2 ug/ml after 72 hr by disk diffusion test; details: read-out: GI; summary of the method: as §1

Structure (SMILES) | inhibition of growth at 2 µg/mL (Fusarium lateritium) | growth inhibition (GI) (Fusarium verticillioides [1]) | growth inhibition (GI) (Fusarium verticillioides [2]) | inhibition of growth at 2 µg/mL (Fusarium decemcellulare) | inhibition of growth at 2 µg/mL (Fusarium verticillioides [1]; read-out: GI) | inhibition of growth at 2 µg/mL (Fusarium verticillioides [2]; read-out: GI) | inhibition of growth at 2 µg/mL (Fusarium solani)
COc1ccc(-c2noc(CCC(=O)O)n2)cc1 | 45.8% | inactive | Active | 52.8% |  |  | 
O=C(O)CCc1nc(-c2ccccc2)no1 |  |  |  |  | 52.8% | 52.8% | 
O=C(O)CCc1nc(-c2ccc(Cl)cc2)no1 |  | inactive | Active | 66% |  |  | 59.7%
Cc1cccc(-c2noc(CCC(=O)O)n2)c1 |  | inactive | Active |  |  |  | 
Cc1ccc(-c2noc(CCC(=O)O)n2)cc1 |  | inactive | Active |  |  |  | 
O=C(O)CCc1nc(-c2ccc(Br)cc2)no1 |  | inactive | Active |  |  |  | 
O=C(O)CCc1nc(-c2ccc(F)cc2)no1 | 43% | inactive | Active |  |  |  | 
Cc1ccccc1-c1noc(CCC(=O)O)n1 |  | inactive | Active |  |  |  | 
O=C(O)CCc1nc(-c2ccc([N+](=O)[O-])cc2)no1 |  | inactive | Active |  |  |  | 
